From ChEMBL document CHEMBL2417455, “Design, synthesis and biological evaluation of new aryl thiosemicarbazone as antichagasic candidates” (Eur J Med Chem, 2013)
Activity calls are given as the source filed them. No cut-off for these calls is given here.

Experiments:
[1] = target: Cruzipain (Trypanosoma cruzi) (UniProt P25779); experiment: Inhibition of Trypanosoma cruzi cruzain expressed in Escherichia coli DH5-alpha using Bz-Phe-Arg-AMC as substrate at 10 uM preincubated for 5 mins followed by substrate addition measured for 5 mins by spectrofluorimetric analysis relative to control
Chain of Cruzipain (Trypanosoma cruzi) (P25779 123-467 limits assumed): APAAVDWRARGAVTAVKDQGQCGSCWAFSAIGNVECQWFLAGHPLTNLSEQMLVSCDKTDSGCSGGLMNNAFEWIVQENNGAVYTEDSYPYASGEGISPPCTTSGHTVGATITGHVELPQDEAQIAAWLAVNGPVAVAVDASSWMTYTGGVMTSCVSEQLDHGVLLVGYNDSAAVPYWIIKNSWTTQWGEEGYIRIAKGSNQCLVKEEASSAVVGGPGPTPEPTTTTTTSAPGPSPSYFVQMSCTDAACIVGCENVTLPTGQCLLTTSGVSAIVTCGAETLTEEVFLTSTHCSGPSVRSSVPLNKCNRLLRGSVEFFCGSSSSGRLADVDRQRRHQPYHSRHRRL
Method in brief: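 Recombinant cruzain at 0.23 nM in pH 6.5 buffer (50 mM Na2PO4, 2.5 mM EDTA), preincubated 5 min with or without inhibitor at a single 10 µM concentration. Bz-Phe-Arg-AMC was then added (stock 170 µM). Fluorescence was read at ex 380/em 460 nm, 37 °C, under magnetic stirring, for 5 min. Triplicate measurements.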

[2] = tested on: Trypanosoma cruzi; experiment: Trypanocidal activity against epimastigote stage of Trypanosoma cruzi Y after 72 hrs by MTT assay; assay type: functional, organism-based
Method in brief: (§1)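 Log-phase (7-day) Y-strain epimastigotes at 10⁷/mL in LIT medium with 10% fetal calf serum were exposed to DMSO-dissolved compound at 100, 50, 25, 10, 5, 2.5 and 1 µg/mL for 72 h at 28 °C. MTT-PMS was added for 75 min in the dark, then 10% SDS for 30 min. OD was read at 595 nm and percent death determined. IC50 by linear regression of OD. Triplicates, Probit analysis.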

[3] = tested on: Mus musculus; experiment: Mutagenicity in Swiss albino mouse at 100 mg/kg after 30 hrs by micronucleus test; assay type: toxicity, organism-based; parameters: dose 100 mg/kg; details: in vivo
Method in brief: (§2)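 Swiss albino mice (~30 g) were dosed by gavage at 50, 100 or 250 mg/kg bwt. Negative control received 1% CMC/0.2% Tween 40 aqueous solution by gavage; a water-only group set basal frequency. Tail blood was taken 30 h after treatment onto acridine orange slides and held ≥24 h at -20 °C in the dark. Micronuclei were counted per 1,000 reticulocytes per animal by fluorescence microscopy. Values are arithmetic means compared by one-way ANOVA/Tukey (P < 0.05).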

[4] = tested on: Mus musculus; experiment: Mutagenicity in Swiss albino mouse at 250 mg/kg after 30 hrs by micronucleus test; assay type: toxicity, organism-based; parameters: dose 250 mg/kg; details: in vivo; method in brief: as §2
[5] = tested on: Trypanosoma cruzi; experiment: Potency index, ratio of benznidazole IC50 to compound IC50 for epimastigote stage of Trypanosoma cruzi Y; assay type: functional
[6] = tested on: Trypanosoma cruzi; experiment: Trypanocidal activity against epimastigote stage of Trypanosoma cruzi Y at 5 ug/mL after 72 hrs by MTT assay relative to control; assay type: functional; method in brief: as §1
[7] = tested on: Trypanosoma cruzi; experiment: Trypanocidal activity against epimastigote stage of Trypanosoma cruzi Y at 50 ug/mL after 72 hrs by MTT assay relative to control; assay type: functional; method in brief: as §1
[8] = Trypanosoma cruzi, Y, 72 h, read-out: IC50

SMILES | inhibition [1] | IC50 [2, 8] [µM] | Activity [3] | other results
NC/C(=N\NC(N)=S)c1ccccc1 | inactive | > 409 |  | 
NC(=S)N/N=C(\CO)c1ccc([N+](=O)[O-])cc1 | 10% | 37.7 | Non-toxic | Activity [4]: Non-toxic
NC(=S)N/N=C(\COC(=O)CCC(=O)O)c1ccc([N+](=O)[O-])cc1 | 10% | 116 |  | 
NC(=S)N/N=C(\CNC(=O)CCC(=O)O)c1ccc([N+](=O)[O-])cc1 | 50% | 12 | Non-toxic | Activity [4]: Non-toxic
Br.NC/C(=N\NC(N)=S)c1ccc([N+](=O)[O-])cc1 | 20% | 6.3 | Non-toxic | Activity [4]: Non-toxic; Ratio IC50 [5]: 5
C/C(=N\NC(N)=S)c1cccc([N+](=O)[O-])c1 | 5% | > 420 |  | inhibition at 5 µg/mL [6]: 3%
C/C(=N\NC(N)=S)c1cccc(N)c1 | inactive | > 480 |  | 
C/C(=N\NC(N)=S)c1ccc(N)cc1 | 25% | > 480 |  | 
NC/C(=N\NC(N)=S)c1cccc([N+](=O)[O-])c1 | inactive | > 299 |  | inhibition at 50 µg/mL [7]: 3%
C/C(=N\NC(N)=S)c1ccc([N+](=O)[O-])c(N)c1 | 65% | 239 |  | 
C/C(=N\N=C(/N)S)c1ccccc1 [PHENYL(METHYL)THIOSEMICARBAZONE] | inactive | 195 |  | 
O=C(Cn1ccnc1[N+](=O)[O-])NCc1ccccc1 [BENZNIDAZOLE] |  | 34.6 | Toxic | 
C/C(=N\NC(N)=S)c1ccc(N)c([N+](=O)[O-])c1 | 55% |  |  | IC50 [2]: Not Active
